Laboratory results reported in ChEMBL document CHEMBL2440094, “Thiazolidinone-peptide hybrids as dengue virus protease inhibitors with antiviral activity in cell culture” (J Med Chem, 2013).
pEC50, pIC50, pKi: −log10 of the molar value. Calls of active or inactive are those of the source. The rule behind the calls is not given here. Square brackets hold non-standard residues; d marks the D form. Peptide text beside a SMILES is read from it. * marks the point of attachment. Nle = CCCC[C@H](N)C(=O)O; Bz = O=C(c1ccccc1)*

Tests used:
Dengue virus [1] = experiment: Inhibition of Dengue virus NS2B-NS3 protease expressed in Escherichia coli BL 21 (DE3) using Abz-Nle-Lys-Arg-Arg-Ser-3-(NO2)Tyr as substrate at 50 uM after 15 mins
Huh-7 = experiment: Cytotoxicity against human HuH7 cells at <50 uM after 48 hrs by firefly reporter assay; format: cell-based; conditions: huh-7, 48 h
In short: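 Uninfected Huh-7 cells stably expressing firefly luciferase, seeded 5000/well and incubated overnight at 37 °C. Compound added at 1.56–50 μM, plus 100, 200 and 400 μM, then incubated as for infected cells (further 48 h after the 4 h point). Firefly luminescence read with 70 μM luciferin and 2 mM ATP. Mean of three wells as percent of DMSO control.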

West Nile virus = experiment: Inhibition of West Nile virus NS2B-NS3 protease expressed in Escherichia coli BL 21 (DE3) using Abz-Gly-Leu-Lys-Arg-Gly-Gly-3-(NO2)Tyr as substrate at 50 uM after 15 mins
dengue virus type 2 = experiment: Antiviral activity against Dengue virus 2 infected in human Huh-7 cells assessed as inhibition of viral replication after 48 hrs by luciferase reporter gene assay; format: functional, organism-based; conditions: Huh-7, 48 h
In short: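 Huh-7 cells seeded 5000/well, incubated overnight at 37 °C, then given compound (1.56–50 μM final, 2-fold series in DMEM with 10% FCS). Dengue 2 renilla luciferase reporter virus (MOI 10) added 4 h later. After 48 h at 37 °C, cells lysed and renilla luminescence read with coelenterazine. At least four wells per concentration, expressed relative to DMSO control. EC50 by nonlinear regression.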

[2] = target: Prothrombin (Homo sapiens) (UniProt P00734); experiment: Inhibition of thrombin (unknown origin) using Boc-Val-Pro-Arg-AMC as substrate at 25 uM after 10 mins by continuous fluorimetric assay
In short: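 Thrombin (10 nM) preincubated 15 min with inhibitor (25 μM final) in 50 mM Tris-HCl pH 7.5, 150 mM NaCl, 0.05% Tween 20. Boc-Val-Pro-Arg-AMC then added to 50 μM (Km 16 μM). Fluorescence (ex 355 nm, em 460 nm) followed for 10 min as slope. Triplicate; percent inhibition versus no-inhibitor control.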

[3] = Inhibition of Dengue virus NS2B-NS3 protease expressed in Escherichia coli BL 21 (DE3) using Abz-Nle-Lys-Arg-Arg-Ser-3-(NO2)Tyr as substrate assessed as enzyme-inhibitor complex by Cornish-Bowden plot analysis; conditions: in the assay text read “Dixon plot” for “Cornish-Bowden plot”
In short: (§1)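 DEN2 NS2B–NS3 FRET assay run at inhibitor 0–6 μM (prior-series compounds 5–50 μM) and substrate 50, 100, 150 and 200 μM, in triplicate, with inner-filter correction. Ki from Dixon plots (1/v vs [I]) and Ki′ from Cornish-Bowden plots (S/v vs [I]). Inhibition mode assigned from these plots.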

[4] = Inhibition of Dengue virus NS2B-NS3 protease expressed in Escherichia coli BL 21 (DE3) using Abz-Nle-Lys-Arg-Arg-Ser-3-(NO2)Tyr as substrate assessed as enzyme-substrate-inhibitor complex by Cornish-Bowden plot analysis; in short: as §1
[5] = Inhibition of Dengue virus NS2B-NS3 protease expressed in Escherichia coli BL 21 (DE3) using Abz-Nle-Lys-Arg-Arg-Ser-3-(NO2)Tyr as substrate after 15 mins
[6] = Permeability of the compound by PAMPA; format: ADME; conditions: read-out: permeability
In short: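 PAMPA with precoated trilayer lipid/oil/lipid membranes, donor wells holding 200 μM compound in PBS pH 7.4 (2% DMSO final), in triplicate. Incubated 5 h at room temperature. Donor and acceptor concentrations determined by UV plate reader or HPLC-UV against calibration curves. Pe and mass retention R calculated.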

Dengue virus [7] = experiment: Competitive inhibition of Dengue virus NS2B-NS3 protease expressed in Escherichia coli BL 21 (DE3) using Abz-Nle-Lys-Arg-Arg-Ser-3-(NO2)Tyr as substrate by Cornish-Bowden plot analysis; in short: as §1

inhibition (Dengue virus [1])	inhibition (West Nile virus)	pEC50 (dengue virus type 2)	inhibition [2]	pIC50 [5]	Papp [6]	inhibition (Dengue virus [7])	SMILES	Activity (Huh-7)	pKi [3]	pKi [4]
84.4%	27%	< 4.30	14.5%	–	–	–	CCCC[C@H](NC(=O)[C@H](CCCCN)NC(=O)[C@H](CCCNC(=N)N)NC(=O)c1ccc(/C=C2\SC(=O)NC2=O)cc1)C(N)=O	Non-toxic	–	–
89%	35%	< 4.30	14.8%	–	–	–	CCCC[C@H](NC(=O)[C@H](CCCCN)NC(=O)[C@H](CCCNC(=N)N)NC(=O)c1ccc(/C=C2\SC(=S)N(C)C2=O)cc1)C(N)=O	Non-toxic	–	–
68.1%	7.7%	–	5.5%	4.88	–	Active	CCCC[C@H](NC(=O)[C@H](CCCCN)NC(=O)[C@H](CCCNC(=N)N)NC(=O)c1ccccc1)C(N)=O (Bz-Arg-Lys-[Nle]-NH2)	Non-toxic	4.95	< 4.30
87.1%	48.7%	< 4.30	13.9%	–	–	–	CCCC[C@H](NC(=O)[C@H](CCCCN)NC(=O)[C@H](CCCNC(=N)N)NC(=O)c1ccc(/C=C2\SC(=S)NC2=O)cc1)C(N)=O	Non-toxic	–	–
91.1%	38.1%	–	9.2%	–	–	–	CCCC[C@H](NC(=O)[C@H](CCCCN)NC(=O)[C@H](CCCNC(=N)N)NC(=O)c1ccc(/C=C2\SC(=O)N(C)C2=O)cc1)C(N)=O	Non-toxic	–	–
84.6%	15.6%	–	inactive	5.19	–	Active	CCCC[C@H](NC(=O)[C@H](CCCCN)NC(=O)[C@H](CCCNC(=N)N)NC(=O)c1ccc(/C=C/C(N)=O)cc1)C(N)=O	Non-toxic	5.09	< 4.30

Second part, the compound before the results:

SMILES	inhibition (Dengue virus [1])	inhibition (West Nile virus)	pEC50 (dengue virus type 2)	inhibition [2]	pIC50 [5]	Papp [6]	inhibition (Dengue virus [7])	Activity (Huh-7)	pKi [3]	pKi [4]
CCCC[C@H](NC(=O)[C@H](CCCCN)NC(=O)[C@H](CCCNC(=N)N)NC(=O)c1ccc(/C=C2\SC(=O)N(CCCC)C2=O)cc1)C(N)=O	100%	52.4%	< 4.30	18.4%	5.46	1.18 ×10⁻⁶ cm/s	Active	–	5.47	< 5.00
CCCC[C@H](NC(=O)[C@H](CCCCN)NC(=O)[C@H](CCCNC(=N)N)NC(=O)c1ccc(/C=C2\SC(=O)N(Cc3ccc(C)cc3)C2=O)cc1)C(N)=O	97.6%	66.7%	–	9.3%	5.32	–	Active	–	5.51	< 5.00
CCCC[C@H](NC(=O)[C@H](CCCCN)NC(=O)[C@H](CCCNC(=N)N)NC(=O)c1ccc(/C=C2\SC(=O)N(C3CCCCC3)C2=O)cc1)C(N)=O	98.4%	51.1%	–	9.1%	5.47	1.69 ×10⁻⁶ cm/s	Active	–	5.64	< 5.00
CCCC[C@H](NC(=O)[C@H](CCCCN)NC(=O)[C@H](CCCNC(=N)N)NC(=O)c1ccc(/C=C2\SC(=S)N(C3CCCC3)C2=O)cc1)C(N)=O	99.8%	97.7%	4.52	inactive	5.21	2.31 ×10⁻⁶ cm/s	Active	–	5.44	< 5.00
CCCC[C@H](NC(=O)[C@H](CCCCN)NC(=O)[C@H](CCCNC(=N)N)NC(=O)c1ccc(/C=C2\SC(=O)N(Cc3ccc(OC)cc3)C2=O)cc1)C(N)=O	97%	47.2%	–	12.3%	5.48	–	Active	–	5.66	< 5.00
CCCC[C@H](NC(=O)[C@H](CCCCN)NC(=O)[C@H](CCCNC(=N)N)NC(=O)c1ccc(/C=C2\SC(=S)N(c3ccc(Cl)cc3)C2=O)cc1)C(N)=O	96.7%	53.6%	4.45	11.1%	–	1.02 ×10⁻⁶ cm/s	–	–	–	–
CCCC[C@H](NC(=O)[C@H](CCCCN)NC(=O)[C@H](CCCNC(=N)N)NC(=O)c1ccc(/C=C2\SC(=O)N(CCOC(C)=O)C2=O)cc1)C(N)=O	97.6%	41.4%	–	16.8%	5.32	–	Active	–	5.44	< 5.00
C=CCN1C(=O)/C(=C/c2ccc(C(=O)N[C@@H](CCCNC(=N)N)C(=O)N[C@@H](CCCCN)C(=O)N[C@@H](CCCC)C(N)=O)cc2)SC1=S	96%	54.6%	4.50	inactive	–	0.42 ×10⁻⁶ cm/s	–	Non-toxic	–	–
CCCC[C@H](NC(=O)[C@H](CCCCN)NC(=O)[C@H](CCCNC(=N)N)NC(=O)c1ccc(/C=C2\SC(=S)N(CCCC)C2=O)cc1)C(N)=O	97.3%	64.7%	4.45	11.3%	5.21	1.61 ×10⁻⁶ cm/s	Active	–	5.33	< 5.00
CCCC[C@H](NC(=O)[C@H](CCCCN)NC(=O)[C@H](CCCNC(=N)N)NC(=O)/C=C1\SC(=S)N(Cc2ccc(OC)cc2)C1=O)C(N)=O	40.9%	15.3%	4.59	24.7%	–	–	–	Non-toxic	–	–
CCCC[C@H](NC(=O)[C@H](CCCCN)NC(=O)[C@H](CCCNC(=N)N)NC(=O)c1cccc(/C=C2\SC(=O)N(C3CCCC3)C2=O)c1)C(N)=O	92.4%	52.9%	4.27	13%	–	1.9 ×10⁻⁶ cm/s	–	–	–	–
